# Laboratory results as given in ChEMBL document CHEMBL3813658, “Texas Native Plants Yield Compounds with Cytotoxic Activities against Prostate Cancer Cells” (J Nat Prod, 2016).
# The source made the active and inactive calls. No cut-off for these calls is given here.
# Key:
# [1] = Cytotoxicity against human PC3 cells assessed as reduction in cell density after 48 hrs by sulforhodamine B assay relative to control; type: functional, PC-3
# In short: (§1)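 Sulforhodamine B assay. DU 145 cells in IMEM/10% FBS and PC-3 cells in RPMI-1640/10% FBS, both kept at 37 °C with 5% CO2, seeded at predetermined densities and left to adhere overnight. Cells exposed 48 h to a concentration range or DMSO vehicle, then TCA-fixed and SRB-stained. Bound dye dissolved in Tris and read at 560 nm.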
# Tubulin (Sus scrofa) [2] = molecular target: T1, Tubulin (Sus scrofa) (UniProt P02554+P02550); experiment: Induction of porcine brain tubulin polymerization at 2 uM incubated for 1 hr by turbidimetric assay
# In short: (§2)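 Purified porcine brain tubulin (2 mg/mL) in GPEM buffer with 1 mM GTP, polymerized for 1 h at 37 °C with 1% DMSO vehicle or compound at 2 or 20 μM. Turbidity followed as absorbance at 340 nm; initial rate and total polymer assessed.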
# [3] = Cell cycle arrest in human DU145 cells assessed as accumulation at S phase at 5 times antiproliferative IC50 after 16 to 23 hrs by propidium iodide staining based flow cytometry (reference value: 27.8 +/- 1%); type: functional; details: DU-145
# In short: (§3)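 Cells harvested on ice, stained with Krishan's reagent (propidium iodide), and DNA content read by flow cytometry. Phase percentages derived from DNA histograms. n = 2–3 per compound, n = 5 for vehicle; error bars are SEM.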
# [4] = molecular target: T2, Mitogen-activated protein kinase; ERK1/ERK2 (Homo sapiens) (UniProt P27361+P28482); experiment: Activation of ERK1/2 in human DU145 cells assessed as increase in phosphorylation at Thr202/Tyr204 residue at antiproliferative IC90 after 4 hrs by fluorescence based intracellular signaling array method; type: cell-based; details: DU-145
# In short: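 PathScan intracellular signaling array with fluorescent read-out. DU 145 cells treated for 4 h; lysates made with cell extraction buffer plus protease inhibitors, as for Western blots. Phospho-Erk1/2 at Thr202/Tyr204 scored.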
# [5] = Antiproliferative activity against human DU145 cells after 48 hrs by sulforhodamine B assay; type: functional, cell-based; details: DU-145, 48 h; in short: as §1
# DU-145 [6] = experiment: Ratio of IC50 for human PC3 cells to IC50 for human DU145 cells; type: functional
# [7] = molecular target: T2, Mitogen-activated protein kinase; ERK1/ERK2 (Homo sapiens); experiment: Increase in ERK1/2 phosphorylation in human DU145 cells at antiproliferative IC90 after 2 to 18 hrs by Western blot analysis; type: cell-based; details: DU-145
# In short: (§4)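 Equal protein run on SDS-PAGE and blotted to membrane. Probed with phospho-p44/42 and total p44/42 antibodies (1:1000) and HRP secondaries (1:5000), then quantified by densitometry.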
# DU-145 [8] = experiment: Disruption of mitotic spindle in human DU145 cells assessed as elongated and curved morphology at 5 times antiproliferative IC50 after 16 to 18 hrs by DAPI staining based immunofluorescence microscopy; type: functional, cell-based
# In short: (§5)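 Cells fixed in ice-cold methanol, then stained with anti-β-tubulin and FITC secondary antibody; DNA stained with DAPI. Spindle morphology, metaphase DNA alignment and interphase microtubules assessed by fluorescence microscopy.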
# [9] = (§6) Inhibition of colony formation in human DU145 cells at antiproliferative IC90 incubated for 4 hrs followed by compound washout measured after 7 to 9 days by crystal violet staining based clonogenic assay relative to control; type: functional, DU-145
# In short: (§7)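 DU 145 cells plated at 150 per 60 mm plate and left to adhere about 24 h. Cells treated 4 h at the IC90 concentration, washed with fresh medium, then grown 7−9 days drug-free. Colonies stained with 0.5% crystal violet in 20% methanol, counted by imaging, and compared with vehicle-treated controls.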
# [10] = Cell cycle arrest in human DU145 cells assessed as accumulation at G2/M phase at 5 times antiproliferative IC50 after 16 to 23 hrs by propidium iodide staining based flow cytometry (reference value: 21.8 +/- 1.5%); type: functional; details: DU-145; in short: as §3
# [11] = Antiproliferative activity against human PC3 cells after 48 hrs by sulforhodamine B assay; type: functional, cell-based; details: PC-3, 48 h
# [12] = Cytotoxicity against human DU145 cells assessed as reduction in cell density after 48 hrs by sulforhodamine B assay relative to control; type: functional, DU-145; in short: as §1
# DU-145 [13] = experiment: Disruption of mitotic spindle in human DU145 cells assessed as incorrect alignment of DNA at metaphase at 5 times antiproliferative IC50 after 16 to 18 hrs by DAPI staining based immunofluorescence microscopy; type: functional, cell-based; in short: as §5
# Tubulin (Sus scrofa) [14] = molecular target: T1, Tubulin (Sus scrofa); experiment: Induction of porcine brain tubulin polymerization at 20 uM incubated for 1 hr by turbidimetric assay; in short: as §2
# [15] = Cell cycle arrest in human DU145 cells assessed as accumulation at G0/G1 phase at 5 times antiproliferative IC50 after 16 to 23 hrs by propidium iodide staining based flow cytometry (reference value: 50.4 +/- […]%); type: functional; details: DU-145
# [16] = Cytotoxicity against human DU145 cells assessed as reduction in cell density at 61.3 uM after 48 hrs by sulforhodamine B assay relative to control; type: functional; details: DU-145, 48 h; in short: as §1
# [17] = molecular target: T2, Mitogen-activated protein kinase; ERK1/ERK2 (Homo sapiens); experiment: Increase in ERK1/2 phosphorylation in human DU145 cells at antiproliferative IC90 up to 2 hrs by Western blot analysis; type: cell-based; details: DU-145; in short: as §4
# DU-145 [18] = experiment: Effect on interphase microtubule in human DU145 cells at 5 times antiproliferative IC50 after 16 to 18 hrs by DAPI staining based immunofluorescence microscopy; type: functional, cell-based; in short: as §5
# [19] = Cytotoxicity against human PC3 cells assessed as reduction in cell density at 12.5 uM after 48 hrs by sulforhodamine B assay relative to control; type: functional; details: PC-3, 48 h; in short: as §1
# DU-145 [20] = experiment: as §6; type: functional; in short: as §7
# [21] = Cytotoxicity against human DU145 cells assessed as reduction in cell density at 12.5 uM after 48 hrs by sulforhodamine B assay relative to control; type: functional; details: DU-145, 48 h; in short: as §1
# [22] = Cytotoxicity against human PC3 cells assessed as reduction in cell density at 61.7 uM after 48 hrs by sulforhodamine B assay relative to control; type: functional; details: PC-3, 48 h; in short: as §1
# Tubulin (Sus scrofa) [23] = molecular target: T1, Tubulin (Sus scrofa); experiment: Effect on total porcine brain tubulin polymer level at 20 uM incubated for 1 hr by turbidimetric assay; in short: as §2
# DU-145 [24] = experiment: Disruption of mitotic spindle in human DU145 cells assessed as incorrect alignment of DNA at metaphase at 2 times antiproliferative IC50 after 16 to 18 hrs by DAPI staining based immunofluorescence microscopy; type: functional, cell-based; in short: as §5
# [25] = Cytotoxicity against human DU145 cells assessed as reduction in cell density at 61.7 uM after 48 hrs by sulforhodamine B assay relative to control; type: functional; details: DU-145, 48 h; in short: as §1
# DU-145 [26] = experiment: Disruption of mitotic spindle in human DU145 cells assessed as elongated and curved morphology at 2 times antiproliferative IC50 after 16 to 18 hrs by DAPI staining based immunofluorescence microscopy; type: functional, cell-based; in short: as §5
# T1 sequence (P02550 whole entry, looked up): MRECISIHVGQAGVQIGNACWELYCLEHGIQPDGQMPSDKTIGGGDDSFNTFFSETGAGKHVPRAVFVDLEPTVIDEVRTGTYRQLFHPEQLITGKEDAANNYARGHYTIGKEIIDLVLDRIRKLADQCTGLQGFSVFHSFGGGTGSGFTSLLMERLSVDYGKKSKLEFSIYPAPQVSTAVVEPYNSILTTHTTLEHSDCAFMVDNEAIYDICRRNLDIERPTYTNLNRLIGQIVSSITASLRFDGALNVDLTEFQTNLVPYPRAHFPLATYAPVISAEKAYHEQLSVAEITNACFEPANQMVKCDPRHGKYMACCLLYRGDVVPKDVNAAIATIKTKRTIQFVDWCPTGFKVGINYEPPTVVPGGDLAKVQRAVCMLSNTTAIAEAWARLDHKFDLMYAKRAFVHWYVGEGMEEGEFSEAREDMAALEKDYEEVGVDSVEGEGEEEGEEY
# T1 sequence (P02554 whole entry, looked up): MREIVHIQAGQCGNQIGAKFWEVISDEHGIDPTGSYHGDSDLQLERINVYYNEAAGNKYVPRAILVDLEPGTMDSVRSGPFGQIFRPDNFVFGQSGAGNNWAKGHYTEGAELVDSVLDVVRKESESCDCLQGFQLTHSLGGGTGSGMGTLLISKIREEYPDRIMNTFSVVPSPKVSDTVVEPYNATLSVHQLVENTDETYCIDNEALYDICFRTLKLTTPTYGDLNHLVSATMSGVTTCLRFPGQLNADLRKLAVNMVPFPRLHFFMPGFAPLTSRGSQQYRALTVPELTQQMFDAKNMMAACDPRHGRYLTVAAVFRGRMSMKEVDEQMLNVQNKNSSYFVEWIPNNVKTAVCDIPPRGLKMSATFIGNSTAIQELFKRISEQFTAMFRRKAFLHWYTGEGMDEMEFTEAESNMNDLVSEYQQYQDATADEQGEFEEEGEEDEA
# T2 sequence (P27361 whole entry, looked up): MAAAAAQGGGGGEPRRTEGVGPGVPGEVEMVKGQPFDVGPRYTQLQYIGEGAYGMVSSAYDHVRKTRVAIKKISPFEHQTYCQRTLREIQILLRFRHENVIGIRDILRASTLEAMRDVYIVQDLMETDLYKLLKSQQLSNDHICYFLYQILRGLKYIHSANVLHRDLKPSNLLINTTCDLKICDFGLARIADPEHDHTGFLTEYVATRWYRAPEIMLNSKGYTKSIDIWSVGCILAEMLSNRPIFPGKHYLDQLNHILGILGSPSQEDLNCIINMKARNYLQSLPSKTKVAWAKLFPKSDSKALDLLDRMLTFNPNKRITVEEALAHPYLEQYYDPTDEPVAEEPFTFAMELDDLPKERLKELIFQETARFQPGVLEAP
# T2 sequence (P28482 whole entry, looked up): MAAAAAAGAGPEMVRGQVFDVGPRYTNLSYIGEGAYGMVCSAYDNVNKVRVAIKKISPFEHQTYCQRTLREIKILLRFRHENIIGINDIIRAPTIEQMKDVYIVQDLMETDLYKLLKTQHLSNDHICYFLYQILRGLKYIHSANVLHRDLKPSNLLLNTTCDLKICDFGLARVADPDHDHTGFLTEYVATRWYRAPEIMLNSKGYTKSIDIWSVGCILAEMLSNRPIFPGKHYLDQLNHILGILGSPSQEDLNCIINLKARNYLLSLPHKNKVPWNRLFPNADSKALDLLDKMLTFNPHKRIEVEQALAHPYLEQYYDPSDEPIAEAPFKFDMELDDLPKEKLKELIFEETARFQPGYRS
Compound,Activity (Tubulin (Sus scrofa) [2]),Activity [4],Activity [7],Activity (Tubulin (Sus scrofa) [14]),inhibition (INH) [1] [%],Activity [3] [%],IC50 [5] [µM],Ratio IC50 (DU-145 [6]),Activity (DU-145 [8]),inhibition (INH) [9] [%],Activity [10] [%],IC50 [11] [µM],inhibition (INH) [12] [%],Activity (DU-145 [13]),Activity [15] [%],other results
CC(C)(O)C(O)Cc1c(O)ccc(C(=O)/C=C/c2ccccc2)c1O (stereo not drawn),,,,,,,25.5,1.4,,,,35,,,,inhibition at 61.3 µM [16]: 46%
CC(C)[C@@H]1CC[C@@]2(C)CCC[C@@](C)(O)[C@@H]2[C@@H]1OC(=O)/C=C/c1ccc(O)cc1,,Active,inactive,,,24.9,5.2,0.77,inactive,,23.5,4,,,51.5,Activity (DU-145 [18]): inactive; inhibition at 12.5 µM [19]: 84%; inhibition (DU-145 [20]): inactive; inhibition at 12.5 µM [21]: 84%
CC(=O)O[C@H]1C(=O)[C@@]2(C)[C@H]([C@H](OC(=O)c3ccccc3)[C@]3(O)C[C@H](OC(=O)[C@H](O)[C@@H](NC(=O)c4ccccc4)c4ccccc4)C(C)=C1C3(C)C)[C@]1(OC(C)=O)CO[C@@H]1C[C@@H]2O [PACLITAXEL],,,,,,,0.0038,,,,,,,,,
C=C(C)C(O)Cc1c(O)ccc(C(=O)/C=C/c2ccccc2)c1O (stereo not drawn),inactive,,,Active,,28.8,7,1.6,,44,33.4,11,,,37.8,inhibition at 61.7 µM [22]: 84%; Activity (Tubulin (Sus scrofa) [23]): inactive; Activity (DU-145 [24]): Active; inhibition at 61.7 µM [25]: 84%; Activity (DU-145 [26]): Active
C=C(C)C(=O)O[C@H]1C/C(C=O)=C\CC/C(C)=C/[C@H]2OC(=O)C(=C)[C@H]12,inactive,Active,inactive,inactive,20,27.2,1.8,1.7,Active,98,26.4,3,20,Active,46.4,Activity [17]: Active

# Second part, led by results:
Activity (Tubulin (Sus scrofa) [2]),Activity [4],Activity [7],Activity (Tubulin (Sus scrofa) [14]),Compound,inhibition (INH) [1] [%],Activity [3] [%],IC50 [5] [µM],Ratio IC50 (DU-145 [6]),Activity (DU-145 [8]),inhibition (INH) [9] [%],Activity [10] [%],IC50 [11] [µM],inhibition (INH) [12] [%],Activity (DU-145 [13]),Activity [15] [%],other results
inactive,Active,Active,inactive,C=C1C(=O)O[C@H]2C/C(COC(=O)C(C)C)=C/CC[C@]3(C)O[C@H]3[C@@H](O)[C@H]12,30,31.2,1.7,2.8,Active,42,34.5,4.7,20,Active,34.4,
inactive,Active,,inactive,C=C(C)C(=O)OC/C1=C\CC[C@]2(C)O[C@H]2[C@@H](O)[C@@H]2C(=C)C(=O)O[C@H]2C1,30,32.7,3.7,3.2,Active,23,34.5,12,20,Active,32.8,Activity [17]: Active
